Data: ChEMBL document CHEMBL3352729, “Hydroxybenzothiophene Ketones Are Efficient Pre-mRNA Splicing Modulators Due to Dual Inhibition of Dyrk1A and Clk1/4” (ACS Med Chem Lett, 2014)
pEC50, pIC50: −log10 of the molar value. Activity calls are given as the source filed them. The calls are words filed in the database; no cut-off is given here.

How the values were obtained:
[1] = target: T1, Dual specificity tyrosine-phosphorylation-regulated kinase 1A (Homo sapiens, UniProt Q13627); assay: Inhibition of recombinant Dyrk1A (unknown origin) using KKISGRLSPIMTEQ-NH2 peptide substrate
Method in brief: (§1)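 Kinase activity was measured in a cell-free assay with recombinant enzyme and peptide substrate at 100 μM ATP. Values are reported as IC50.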

[2] = target: T2, Dual specificity tyrosine-phosphorylation-regulated kinase 2 (Homo sapiens) (UniProt Q92630); assay: Inhibition of recombinant Dyrk2 (unknown origin) using KKISGRLSPIMTEQ-NH2 peptide substrate at 5 uM
T2 sequence (whole entry): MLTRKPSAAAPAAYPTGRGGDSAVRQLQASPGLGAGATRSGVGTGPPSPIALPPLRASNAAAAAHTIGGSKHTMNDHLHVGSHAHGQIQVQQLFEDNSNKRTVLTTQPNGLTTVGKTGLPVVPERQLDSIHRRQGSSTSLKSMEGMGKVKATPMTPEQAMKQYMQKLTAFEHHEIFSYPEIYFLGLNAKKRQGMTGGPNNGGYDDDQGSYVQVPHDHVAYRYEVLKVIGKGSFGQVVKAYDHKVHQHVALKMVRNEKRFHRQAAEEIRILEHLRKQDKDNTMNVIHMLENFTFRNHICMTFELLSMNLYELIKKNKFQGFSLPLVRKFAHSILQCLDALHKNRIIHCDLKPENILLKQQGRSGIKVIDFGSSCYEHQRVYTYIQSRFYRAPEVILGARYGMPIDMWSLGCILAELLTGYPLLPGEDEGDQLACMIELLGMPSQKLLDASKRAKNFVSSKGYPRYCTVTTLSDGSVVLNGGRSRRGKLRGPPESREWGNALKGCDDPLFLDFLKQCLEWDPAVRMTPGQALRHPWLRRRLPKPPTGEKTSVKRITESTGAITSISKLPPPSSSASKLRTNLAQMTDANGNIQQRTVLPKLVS

[3] = target: T3, Dual specificity tyrosine-phosphorylation-regulated kinase 1B (Homo sapiens, UniProt Q9Y463); assay: Inhibition of recombinant Dyrk1B (unknown origin) using KKISGRLSPIMTEQ-NH2 peptide substrate at 5 uM
Target sequence in this assay (Q9Y463 whole entry, looked up): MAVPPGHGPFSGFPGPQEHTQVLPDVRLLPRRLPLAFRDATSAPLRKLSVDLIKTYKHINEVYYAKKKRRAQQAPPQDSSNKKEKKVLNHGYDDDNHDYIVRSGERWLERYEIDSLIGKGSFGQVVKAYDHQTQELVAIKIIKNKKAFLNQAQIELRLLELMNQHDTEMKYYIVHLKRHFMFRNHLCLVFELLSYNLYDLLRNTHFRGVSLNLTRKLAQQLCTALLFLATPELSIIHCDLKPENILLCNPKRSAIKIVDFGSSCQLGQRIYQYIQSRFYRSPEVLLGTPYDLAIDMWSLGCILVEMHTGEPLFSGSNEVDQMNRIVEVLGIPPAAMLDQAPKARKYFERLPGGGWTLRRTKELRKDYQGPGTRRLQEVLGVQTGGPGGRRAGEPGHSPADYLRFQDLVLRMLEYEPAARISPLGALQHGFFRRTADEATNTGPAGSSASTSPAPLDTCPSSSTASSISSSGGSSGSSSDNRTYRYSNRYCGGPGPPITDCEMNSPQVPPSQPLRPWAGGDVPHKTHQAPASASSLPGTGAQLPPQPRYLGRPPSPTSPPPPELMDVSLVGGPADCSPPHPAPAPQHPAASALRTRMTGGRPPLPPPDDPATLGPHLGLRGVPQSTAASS

[4] = target: T4, Dual specificity protein kinase CLK1 (Homo sapiens, UniProt P49759); assay: Inhibition of recombinant Clk1 (unknown origin) using GRSRSRSRSR peptide substrate; method in brief: as §1
Target sequence in this assay (P49759 whole entry): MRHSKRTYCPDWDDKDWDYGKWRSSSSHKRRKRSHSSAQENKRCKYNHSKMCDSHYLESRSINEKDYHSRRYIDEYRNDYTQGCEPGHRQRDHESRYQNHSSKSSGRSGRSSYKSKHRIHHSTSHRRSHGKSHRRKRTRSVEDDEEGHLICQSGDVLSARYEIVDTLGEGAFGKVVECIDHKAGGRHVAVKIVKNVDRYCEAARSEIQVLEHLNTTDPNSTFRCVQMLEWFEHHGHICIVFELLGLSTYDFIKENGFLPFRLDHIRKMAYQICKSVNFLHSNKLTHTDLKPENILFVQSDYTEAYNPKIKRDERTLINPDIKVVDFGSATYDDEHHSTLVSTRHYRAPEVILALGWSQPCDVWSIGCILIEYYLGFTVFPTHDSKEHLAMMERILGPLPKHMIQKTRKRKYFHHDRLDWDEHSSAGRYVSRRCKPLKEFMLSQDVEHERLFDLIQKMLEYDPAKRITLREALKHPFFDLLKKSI

[5] = target: Casein kinase II subunit alpha (Homo sapiens) (UniProt P68400); assay: Inhibition of CK2alpha (unknown origin) at 5 uM
Sequence of Casein kinase II subunit alpha (Homo sapiens) (P68400 whole entry, looked up): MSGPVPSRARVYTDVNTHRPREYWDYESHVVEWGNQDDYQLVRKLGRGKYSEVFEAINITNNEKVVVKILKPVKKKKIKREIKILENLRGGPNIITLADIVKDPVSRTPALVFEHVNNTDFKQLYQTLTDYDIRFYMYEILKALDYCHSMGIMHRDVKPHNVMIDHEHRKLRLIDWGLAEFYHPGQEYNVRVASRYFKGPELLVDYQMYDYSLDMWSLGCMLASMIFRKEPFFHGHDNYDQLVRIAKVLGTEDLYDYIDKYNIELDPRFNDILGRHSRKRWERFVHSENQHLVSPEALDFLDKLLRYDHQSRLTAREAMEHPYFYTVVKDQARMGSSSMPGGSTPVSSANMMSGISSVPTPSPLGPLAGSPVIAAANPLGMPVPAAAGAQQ

[6] = Modulation of Clk/sty pre-mRNA splicing in human STO cells assessed as concentration required to increase in mature Clk2 mRNA level by RT-PCR analysis; type: functional, cell-based; conditions: in the assay text read “Clk1” for “Clk2”
Method in brief: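 STO cells were treated for 4 h with compound added to the culture medium, with 0.05% DMSO as control. Total RNA was purified, and the Clk1/Sty splicing pattern was analysed by RT-PCR. Read-outs were the concentration for a 5-fold increase, the concentration for half-maximal generation of mature Clk1 mRNA, and the maximum fold increase over DMSO. Data are means of three independent experiments run in triplicate.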

[7] = target: T5, 17-beta-hydroxysteroid dehydrogenase type 1 (Homo sapiens) (UniProt P14061); assay: Inhibition of 17-betaHSD1 (unknown origin) at 5 uM
T5 sequence (whole entry): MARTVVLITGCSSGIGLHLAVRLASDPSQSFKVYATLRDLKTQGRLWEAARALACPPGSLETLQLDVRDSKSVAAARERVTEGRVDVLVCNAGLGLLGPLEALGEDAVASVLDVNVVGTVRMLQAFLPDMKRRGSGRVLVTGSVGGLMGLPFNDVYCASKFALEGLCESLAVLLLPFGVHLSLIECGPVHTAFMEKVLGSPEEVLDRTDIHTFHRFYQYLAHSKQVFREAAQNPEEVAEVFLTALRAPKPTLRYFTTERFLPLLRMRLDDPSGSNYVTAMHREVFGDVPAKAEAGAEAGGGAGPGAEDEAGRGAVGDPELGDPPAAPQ

[8] = Modulation of Clk/sty pre-mRNA splicing in human STO cells assessed as concentration required to increase in mature Clk1 mRNA level by RT-PCR analysis relative to control
[9] = target: T3, Dual specificity tyrosine-phosphorylation-regulated kinase 1B; assay: Inhibition of recombinant Dyrk1B (unknown origin) using KKISGRLSPIMTEQ-NH2 peptide substrate
Target sequence in this assay (Q9Y463 whole entry): as the sequence (Q9Y463 whole entry, looked up) above

[10] = system: STO; assay: Modulation of pre-mRNA splicing in human STO cells assessed as increase in mature Clk1 mRNA production at 10 to 20 uM by RT-PCR analysis
[11] = Modulation of Clk/sty pre-mRNA splicing in human STO cells assessed as concentration required to 5 fold increase in mature Clk1 mRNA level by RT-PCR analysis
[12] = target: T6, 17-beta-hydroxysteroid dehydrogenase type 1 (Homo sapiens, UniProt P14061); assay: Inhibition of 17-betaHSD1 (unknown origin)
T6 sequence (P14061 whole entry): T5 sequence (whole entry)

[13] = Modulation of Clk/sty pre-mRNA splicing in human STO cells assessed as concentration required to increase in mature Clk1 mRNA level by RT-PCR analysis
[14] = target: T4, Dual specificity protein kinase CLK1; assay: Inhibition of recombinant Clk1 (unknown origin) using GRSRSRSRSR peptide substrate at 5 uM
Target sequence in this assay (P49759 whole entry, looked up): as the sequence (P49759 whole entry) above

[15] = target: T1, Dual specificity tyrosine-phosphorylation-regulated kinase 1A; assay: Inhibition of recombinant Dyrk1A (unknown origin) using KKISGRLSPIMTEQ-NH2 peptide substrate at 5 uM

SMILES | pIC50 [1] | inhibition [2] [%] | inhibition [3] [%] | pIC50 [4] | inhibition [5] [%] | pEC50 [6] | inhibition [7] | fold change (FC) [8] | pIC50 [9] | Activity [10] | Activity [11] [µM] | pIC50 [12] | pEC50 [13] | inhibition [14] [%] | inhibition [15] [%]
O=C(c1cccc(O)c1)c1cc2cc(O)ccc2[nH]1 | 4.82 | 24 | 41 | 5.70 | 22 |  |  |  |  |  |  |  |  |  | 
CC(=O)c1cc2cc(O)ccc2s1 | 6.70 | 46 |  | 7.22 | 9 | 5.05 | inactive | 21.4 | 7.00 | Active | 1.1 |  |  |  | 
Cc1ccc(C(=O)c2cc3cc(O)ccc3s2)cc1O | 6.70 | 50 |  | 7.30 | 10 | 5.74 |  | 9.5 | 6.70 | Active | 1.9 | 6.71 |  |  | 
O=C(c1cccc(O)c1)c1ccc2cc(O)ccc2c1 | 5.54 |  |  | 5.72 |  |  |  |  | 5.64 |  |  |  |  |  | 
COc1ccc2sc(C(=O)N(C)OC)cc2c1 | 6.05 | 41 |  | 7.00 |  |  | inactive | 8.1 | 5.80 |  | 2.4 |  | 5.68 |  | 
Cn1c(C(=O)c2cccc(O)c2)cc2cc(O)ccc21 | 5.47 | 25 |  | 5.68 | 31 |  |  |  | 5.57 |  |  |  |  |  | 
O=C(c1ccc(O)cc1)c1cc2cc(O)ccc2s1 | 5.47 | 25 |  | 6.52 | 33 |  |  |  | 6.10 |  |  |  |  |  | 
O=C(c1ccccc1)c1cc2cc(O)ccc2s1 | 5.70 | 37 |  | 6.70 | 13 |  |  |  | 6.00 |  |  |  |  |  | 
N#Cc1cccc(C(=O)c2cc3cc(O)ccc3s2)c1 | 5.22 | 6 |  | 6.40 | 10 |  |  |  | 5.64 |  |  |  |  |  | 
O=C(c1cccc(O)c1)c1cc2cc(O)ccc2s1 | 6.40 | 49 |  | 7.00 | 12 |  |  |  | 6.70 | Active |  |  |  |  | 
Cc1cc(C(=O)c2cc3cc(O)ccc3s2)ccc1O | 4.96 | 8 |  |  |  |  |  |  | 5.15 |  |  |  |  | 25 | 
O=C(c1cccc(O)c1)c1cc2ccccc2s1 | 4.38 | 15 | 6 |  | 24 |  |  |  |  |  |  |  |  |  | 
O=C(c1ccc(F)c(O)c1)c1cc2cc(O)ccc2s1 | 5.92 | 27 |  | 6.52 | 15 |  |  |  | 6.40 |  |  |  |  |  | 
CCN1/C(=C/C(C)=O)Sc2ccc(OC)cc21 |  |  |  |  |  | 5.18 |  | 17 |  |  | 3.1 |  |  |  | 
O=C(c1ccc(O)cc1)c1cc2cc(O)ccc2o1 | 5.01 | 38 |  | 6.00 | 17 |  |  |  | 5.89 |  |  |  |  |  | 
O=C(c1cccc(O)c1)c1cc2cc(O)ccc2o1 | 5.51 | 34 |  | 5.72 | 21 |  |  |  | 5.21 |  |  |  |  |  | 
O=C(c1cc2cc(O)ccc2s1)c1cc(O)ccc1F | 5.70 | 30 |  | 7.30 | 20 |  |  |  | 6.40 |  |  |  |  |  | 
COc1cccc(C(=O)c2cc3cc(OC)ccc3s2)c1 |  | -7 | 40 |  |  |  |  |  |  |  |  |  |  | 47 | 10
